MPTP inh – mitochondrial permeability transition pore inhibitors, primary screen, biochemical, isolated mouse mitochondria, absorbance. 1.4% of 360,000 active. Ca2+ swelling absorbance, 30 min. AID 602449, 2012. inhibition, % at 10 µM;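 active = inhibition of 50% or more, scaled per plate between neutral and stimulator controls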;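 note: 0% = DMSO wells given calcium and 100% = 1 mM EGTA wells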
GPR7 antag – GPR7 receptor antagonists, primary screen, cell-based, fluorescence, single concentration; Neuropeptides B/W receptor type 1 (Homo sapiens), P48145; GPR7-expressing cells, fluorescence antagonist assay; inhibition, % at 4.4 µM; 1.1% of 290,000 active; AID 1861, 2009; in the data active = inhibition above about 16%, passing the limit was not always enough;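 note: cells stimulated with the agonist NPW; 0% = agonist with vehicle and 100% = vehicle without agonist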
TAAR1 agonist – human TAAR1 agonists, primary screen, Fluo-8 calcium fluorescence, CHO RD-HGA16 cells | activation, % at 3 µM | AID 624467, 2012 | Trace amine-associated receptor 1 (Homo sapiens), Q96RJ0 | vehicle wells 0%, saturating PEA agonist 100% | 0.99% of 360,000 active;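 active = activation above the mean activation of all test compounds in the run plus 3 SD, cut at about 38% in these data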
Target sequence (Q96RJ0 whole entry, looked up): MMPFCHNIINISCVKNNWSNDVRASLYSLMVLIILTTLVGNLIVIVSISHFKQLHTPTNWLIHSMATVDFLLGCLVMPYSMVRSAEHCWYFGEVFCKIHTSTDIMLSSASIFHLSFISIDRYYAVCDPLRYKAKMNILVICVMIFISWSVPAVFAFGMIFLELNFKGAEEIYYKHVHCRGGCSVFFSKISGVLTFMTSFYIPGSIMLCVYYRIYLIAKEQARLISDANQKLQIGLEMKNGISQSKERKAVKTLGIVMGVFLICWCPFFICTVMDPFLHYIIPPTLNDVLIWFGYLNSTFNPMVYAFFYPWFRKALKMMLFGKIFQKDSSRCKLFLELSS
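Assay system – CHO-derived RD-HGA16 cells with stable Gα16 and human TAAR1 · Compound dosing – one-point dosing at 3 µM (nominal) · Incubation – 17-24 h seeding, 75 min 37 °C dye, 30 min RT · Measured by – kinetic Fluo-8 calcium fluorescence · Control set – DMSO vehicle as 0%, PEA at EC100 as 100% · Repeats – single well for each compound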
TAAR1 antagonist – human TAAR1 antagonists, primary screen, Fluo-8 calcium fluorescence, CHO RD-HGA16 cells; Trace amine-associated receptor 1 (Homo sapiens), Q96RJ0; antagonist; inhibition, % at 3 µM; 1.5% of 360,000 active; AID 624466, 2012;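 active = inhibition above a per-plate cutoff, the mean inhibition of test compounds on that plate plus 3 SD, cut at about 49% in these data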;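 note: 0% = DMSO plus EC80 beta-PEA response and 100% = DMSO alone without agonist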
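Test system: CHO RD-HGA16 cells bearing hTAAR1 | Reagent: β-PEA, EC80 | Compound dosing: 3 µM, single point | Schedule: Dye loading 75 min at 37 °C, then 30 min room temperature | Signal: Calcium fluorescence with Fluo-8 | Evaluation: Percent inhibition of PEA-evoked calcium signal, max/basal emission ratio | Control set: DMSO-only wells and EC80 β-PEA-stimulated wells | Repeats: Singlicate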
DAGLB inhibitor – DAGLB lipase inhibitors, primary screen, biochemical, fluorescence, HTS; 0.059% of 340,000 active; AID 504411, 2011; Diacylglycerol lipase-beta (Homo sapiens), Q8NCG7; HEK293T DAGLB membrane lysate, EnzChek fluorogenic substrate; inhibition, % at 5.17 µM; in the data active = inhibition above about 34%;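 note: 0% = enzyme with vehicle and 100% = wells lacking enzyme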
MPTP counter – fluorescence retest of MPTP screen hits in isolated mitochondria, single concentration; shares compounds with MPTP inh; membrane potential, Rhodamine 123 fluorescence; inhibition, % at 10 µM; 78% of 5,000 active; AID 624504, 2012; in the data active = inhibition above about 22%;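 note: 0% = DMSO vehicle and 100% = positive control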
* = called active by the depositor; . = not tested or not shown. An excerpt weighted towards active compounds, which were near 4% of everything screened.

SMILES	MPTP inh	GPR7 antag	TAAR1 agonist	TAAR1 antagonist	DAGLB inhibitor	MPTP counter
COc1cc(CNC2CCCC2)cc(OC)c1OC	-1	-3	6	11	2	.
COc1ccc(Br)cc1/C(C)=N/NC1=NCCN1	105*	14	18	-3	3	31*
FC(F)Sc1ccc(NC(=S)NC2CCCC2)cc1	95*	-8	9	-11	-2	94*
O=C(NCC1CCCO1)Nc1cc(Cl)cc(Cl)c1 (stereo unspecified)	82*	-11	7	15	-2	88*
COCC(=O)Nc1ccc2c(c1)[C@H]1C[C@@H](CC(=O)NCC3CC3)O[C@H](CO)[C@H]1O2	.	.	0	-1	.	.
CN1CCN(CC(=O)N2CCn3c4c(c5cc(C6CCCCC6)ccc53)CCCC42)CC1 (stereo unspecified)	98*	6	.	.	6	-17
COc1cc2oc3ccc(C#Cc4ccccn4)cc3c(=O)c2cc1OC	-2	.	10	5	1	.
Cc1cc(Cl)ccc1NC(=S)NCc1ccccc1Cl	93*	-11	1	3	-4	84*
CC(=O)c1ccc(NC(=S)NCCc2cccc(Cl)c2)cc1	86*	11	24	46	-2	95*
Cc1ccc2nc(/C(C#N)=C\c3ccc(Oc4ccc(C(F)(F)F)cc4[N+](=O)[O-])cc3)[nH]c2c1	99*	-9	12	6	-5	59*
